Assay outcomes as filed in PubChem BioAssay.
In the library only some 2.5% were active in any assay of this set; here they are far more common.
JMJD2C inh: inhibitors of GASC-1 histone demethylase, primary screen, biochemical, fluorescence, DELFIA europium | Lysine-specific demethylase 4C (Homo sapiens), Q9H3R0 | GST-JMJD2C(1-420) H3K9me3 demethylation | inhibition, % at 2.35 µM | hit rate 0.069% among 330,000 | AID 2099, 2009;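 active = more than half of a compound's replicate wells show inhibition beyond 50%, single wells judged on their own value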;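 note: signal counts dimethyl H3K9 product captured on neutravidin plate; 0% = median of DMSO wells and 100% = 0.3 times that DMSO median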
NR2E3 ag-1: NR2E3 agonists in two-hybrid cells, primary screen, cell-based, luminescence, CHO-S, Gal4-NCOR/VP16-NR2E3. luciferase. inhibition of corepressor binding, % at 3.98 µM. hit rate 0.35% among 360,000;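 active = inhibition above the mean of all tested compounds plus 3 SD, cut at about 70% in these data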;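 note: 0% = DMSO with NR2E3 transfected cells and 100% = cells lacking NR2E3 construct; higher means lower luciferase signal from less NR2E3 corepressor binding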
ADAM10 inh: human ADAM10 inhibitors, primary screen, biochemical, QFRET, HTS. Disintegrin and metalloproteinase domain-containing protein 10 (Homo sapiens), O14672. recombinant ADAM10, EDANS/DABCYL FRET peptide cleavage, 3 h. inhibition, % at 7 µM. hit rate 0.62% among 370,000;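 active = inhibition above a per-campaign cutoff equal to the mean of compounds falling between control-based bounds plus 3 SD, cut at about 20% in these data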;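 note: 0% = DMSO wells while the 100% control is not disclosed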
Target sequence (O14672 214-748 limits assumed): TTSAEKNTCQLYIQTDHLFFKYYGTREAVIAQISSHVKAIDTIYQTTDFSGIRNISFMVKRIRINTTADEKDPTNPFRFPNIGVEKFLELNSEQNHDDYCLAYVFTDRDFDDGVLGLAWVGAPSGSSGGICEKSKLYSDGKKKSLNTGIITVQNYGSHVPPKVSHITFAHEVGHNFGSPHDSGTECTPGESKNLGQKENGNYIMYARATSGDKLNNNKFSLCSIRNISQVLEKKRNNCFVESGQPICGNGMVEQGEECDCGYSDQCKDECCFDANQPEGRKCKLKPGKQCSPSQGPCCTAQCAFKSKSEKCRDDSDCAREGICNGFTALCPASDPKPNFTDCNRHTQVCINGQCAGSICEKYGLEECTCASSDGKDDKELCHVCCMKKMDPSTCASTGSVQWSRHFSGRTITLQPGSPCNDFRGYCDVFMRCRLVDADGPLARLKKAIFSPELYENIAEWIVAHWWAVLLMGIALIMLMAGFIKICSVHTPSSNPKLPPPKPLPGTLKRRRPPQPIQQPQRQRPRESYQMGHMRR
KLK7 zymogen act: proKLK7 zymogen activators, primary screen, biochemical, fluorescence intensity | Kallikrein-7 (Homo sapiens), P49862 | purified proKLK7, EDANS-DABCYL substrate fluorescence; 100% is mature enzyme control, 0% vehicle | activation, % at 7 µM | hit rate 0.9% among 370,000 | AID 652039, 2013;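 active = activation above the mean of all tested compounds plus 3 SD, computed per campaign excluding outliers beyond control limits, cut at about 13% in these data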
Target sequence (P49862 whole entry, looked up): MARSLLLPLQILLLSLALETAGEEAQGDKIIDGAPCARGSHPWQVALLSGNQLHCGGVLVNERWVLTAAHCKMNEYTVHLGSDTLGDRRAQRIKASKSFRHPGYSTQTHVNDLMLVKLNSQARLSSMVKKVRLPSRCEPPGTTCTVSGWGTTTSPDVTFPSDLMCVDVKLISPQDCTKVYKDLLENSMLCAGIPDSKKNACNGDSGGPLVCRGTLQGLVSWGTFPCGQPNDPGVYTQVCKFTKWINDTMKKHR
ADAM17 inh: ADAM17 inhibitors, primary screen, biochemical, QFRET; inhibition, % at 6.95 µM; recombinant ADAM17, EDANS/DABCYL FRET peptide cleavage; Disintegrin and metalloproteinase domain-containing protein 17 (Homo sapiens), P78536; hit rate 0.83% among 370,000;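 active = inhibition above the mean of compounds lying between control limits plus 3 SD, set per campaign, cut at about 8.5% in these data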;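 note: 0% = DMSO-only wells as the low control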
NR2E3 ag-2: inhibitors of NR2E3-RetCOR corepressor binding, primary screen, NR2E3 agonist project, biochemical, TR-FRET, GST-NR2E3, biotin-RetCOR. inhibition of corepressor binding, % at 4.78 µM. hit rate 0.12% among 320,000. 1536-well;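 active = percent inhibition above the cutoff of mean plus 3 SD of all tested compounds, set per screening campaign, cut at about 20% in these data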;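 note: 0% = DMSO wells and 100% = biotin wells as full block of FRET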
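Material: NR2E3–RetCOR corepressor complex | Quantity: 1.35 nM GST-tagged NR2E3 final | Schedule: 5 h at 4 °C | Replication: Singlicate compound wells | Reagent: RetCOR corepressor, biotinylated, 7 nM | Controls: Biotin wells as high control, 0.6% DMSO wells as low control | Signal: TR-FRET, Eu(K)-anti-GST donor, streptavidin-D2 acceptor, ex 340, em 617/671 nm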
ADAM10 ctr: ADAM10 inhibitors, counter-screen for ADAM17 exosite inhibitor project, biochemical, FRET, human ADAM10; shares compounds with ADAM17 inh; recombinant ADAM10, EDANS/DABCYL FRET peptide cleavage, 3 h; inhibition, % at 6.95 µM; hit rate 47% among 2,900; AID 743256, 2014;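 active = mean inhibition over the triplicate runs exceeds the activity threshold set in the earlier primary screen, cut at about 20% in these data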;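 note: 0% = DMSO wells and 100% = marimastat wells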
ADAM17 confirm: ADAM17 inhibitors, hit retest, confirmation, biochemical, QFRET peptide cleavage; shares compounds with ADAM17 inh; recombinant ADAM17, EDANS/DABCYL QFRET peptide cleavage; inhibition, % at 6.95 µM; hit rate 65% among 2,900; AID 743257, 2014;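 active = mean inhibition across replicates above the hit cutoff set in the primary screen, cut at about 8.5% in these data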;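 note: 0% = DMSO wells and 100% = marimastat wells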
Starred values were filed as active, the others as inactive; i = inactive; · = no result shown.

SMILES | JMJD2C inh | NR2E3 ag-1 | ADAM10 inh | KLK7 zymogen act | ADAM17 inh | NR2E3 ag-2 | ADAM10 ctr | ADAM17 confirm
Nc1ccc(N=Nc2ccccc2)c2cccnc12 | -1.3 | -36.5 | 16.1 | -0.5 | 9.5* | -1.9 | 25.4* | 14.5*
CCn1c(=O)n(CC(=O)N2CCN(c3ccc(F)cc3)CC2)c(=O)c2ccccc21 | · | · | -1.2 | 0.0 | -0.3 | · | · | ·
Cc1ccc(NC(=O)c2ccccc2N(C)S(=O)(=O)c2ccccc2)c(C)c1 | -4.6 | 8.0 | 4.6 | -0.3 | 3.6 | 0.2 | · | ·
CCN(C(=O)c1cn(C)c(=O)c2ccccc12)c1ccccc1F | -19.5 | 20.3 | 1.6 | 0.3 | -2.1 | 2.0 | · | ·
OC(c1ccccc1)(c1ccccc1)C1CCN(CCCOc2ccc(-c3cccnc3)cc2)CC1 | · | · | -0.7 | 0.2 | -2.4 | · | · | ·
Cc1cc(-c2ccc(Cl)cc2)n2nc(N)nc2n1 | 6.9 | 10.0 | -315.1 | 6.2 | -122.8 | 0.3 | · | ·
Cc1ccccc1NC(=S)/C(=C(\[O-])c1cc(C)n(Cc2ccccc2Cl)c1C)[n+]1ccccc1 | 11.9 | -8.5 | 14.5 | -1.0 | 12.2* | -1.7 | 23.9* | 9.4*
O=C(NCc1cc([N+](=O)[O-])ccc1O)c1cc(-c2ccncc2)nc2ccccc12 | -0.8 | 14.9 | -2.2 | 0.8 | -2.9 | 3.4 | · | ·
C=CC[C@@H](CC(=O)N[C@H](CO)Cc1ccccc1)C(=O)N[C@H](COC(=O)[C@@H](CC=C)Cc1ccc(F)cc1)Cc1c[nH]c2ccccc12 | 3.6 | 27.3 | 24.4* | 0.4 | 11.3* | · | 44.4* | 22.0*
CCCn1c(CCNc2nc(-c3cccc(Br)c3)cs2)nc2ccccc21 | · | -34.4 | 11.5 | 0.2 | 10.9* | · | 17.3 | 11.1*
CCCCCCC12C(=Cc3cc4c(cc31)OCCO4)c1cc(OC)c(OC)cc1C(CC(=O)O)N2C(=O)OC (stereo not drawn) | · | · | i | 1.1 | -381.1 | · | · | ·
COc1ccc(NC(=O)CN(C)C(=O)c2ccc(S(=O)(=O)N3CCOCC3)cc2)cc1 | · | -16.9 | -1.8 | 0.6 | -2.5 | · | · | ·
O=C(NCC1CC1(Cl)Cl)Nc1ccc(Cl)c(Cl)c1 (stereo not drawn) | 7.7 | -66.5 | 14.1 | 0.3 | 9.5* | 3.5 | 32.3* | 14.7*
O=C(OC(C(=O)Nc1cc(Cl)cc(Cl)c1)c1ccccc1)C1=COCCO1 (stereo not drawn) | 3.4 | 2.7 | 14.2 | -0.3 | 9.8* | -1.2 | 31.2* | 15.5*
Cc1ccc(NC2(C#N)CCCC2)cc1 | · | 7.3 | -29.8 | 0.3 | -4.0 | · | · | ·
COc1ccc(C2=NN(C(=O)CSC3=NN4CCCC(=O)N=C4S3)C(c3cccc(OC)c3OC)C2)cc1 (stereo not drawn) | 12.4 | 0.0 | 13.3 | 0.3 | 10.2* | 2.1 | -2.5 | -0.2
OC(COC(c1ccc(Cl)cc1)c1ccc(Cl)cc1)CN1CCN(c2ccccn2)CC1 (stereo not drawn) | 4.3 | -8.1 | 15.0 | 0.5 | 9.1* | -1.2 | 22.3* | 13.0*
O=c1c([N+](=O)[O-])cccn1Cc1cccc(Br)c1 | 4.5 | -11.2 | 0.2 | -1.1 | -5.4 | · | · | ·
O=C(Nc1cccc(O)c1)c1cc(-c2ccccc2Cl)on1 | -10.3 | -20.3 | 9.0 | 0.2 | 1.4 | 4.0 | · | ·
Cc1cc(C)c(S(=O)(=O)N2CCCOC2CNC(=O)C(=O)NCCc2c[nH]c3ccccc23)c(C)c1 (stereo not drawn) | 8.0 | 11.8 | 15.5 | -0.7 | 8.6* | -0.2 | 20.5* | 11.7*
CS/C(=C\[N+](=O)[O-])Nc1ccc(F)cc1 | 8.9 | -8.7 | 11.9 | -0.2 | 12.7* | 2.6 | 6.7 | 3.0
COC(=O)[C@H](C(C)C)N(CCCc1cn(CC2CCCCC2)nn1)S(=O)(=O)c1ccc(F)cc1Br | · | · | 11.2 | 0.3 | 10.7* | · | 26.5* | 14.5*
Cc1ccccc1-c1n[nH]nc1C1=CC(=O)CC(C)(C)C1 | · | -7.3 | -18.9 | 0.5 | -1.4 | · | · | ·
COc1ccc(NC(=O)CN2C(=O)NC(c3ccccc3)(c3ccccc3)C2=O)cc1 | -2.9 | 3.8 | 10.2 | 0.9 | 4.0 | 6.1 | · | ·
Cc1ccccc1C(=O)N1CCN(c2ccc(NC(=O)c3ccco3)cc2Cl)CC1 | 2.5 | 39.9 | -0.2 | -0.1 | -0.5 | 0.4 | · | ·
SMILES | JMJD2C inh | NR2E3 ag-1 | ADAM10 inh | KLK7 zymogen act | ADAM17 inh | NR2E3 ag-2 | ADAM10 ctr | ADAM17 confirm
C=CCC12C=C(OC)C(=O)C(C1=O)C(c1ccc(OC)cc1)C2C (stereo not drawn) | · | · | -5.5 | 0.3 | 2.2 | · | · | ·
CCc1ccc(CCNC(=O)OCCCN2CCC3(CCC(c4ccccc4)CC3)C2=O)cc1 (stereo not drawn) | · | · | 12.0 | 0.9 | 9.4* | · | 36.2* | 15.4*
CC1C(=O)C(C)C(c2ccc(Br)cc2)NC1c1ccc(Br)cc1 (stereo not drawn) | 59.0 | -2.2 | 4.6 | -0.4 | -1.2 | -1.1 | · | ·
Cn1cc(C(=O)c2ccc(Cl)cc2Cl)cc1C(=O)N/N=C(\N)COc1ccc(Cl)cc1 | -33.2 | -14.0 | 16.0 | -0.7 | 10.9* | 0.3 | 22.2* | 15.9*
CN1CCN(Cc2c(O)ccc3c(=O)c(Oc4ccccc4Cl)c(C(F)(F)F)oc23)CC1 | -2.4 | -22.7 | -21.5 | 4.0 | -3.3 | 1.0 | · | ·
COC(=O)[C@]12C[C@H](CC(=O)NCc3ccc(OC)c(OC)c3)C(=O)N(Cc3cccc4ccccc34)C1=C[C@H](C(C)C)O[C@@H]2C1CC1 | · | · | 6.3 | -0.2 | 3.3 | · | · | ·
CN(CC(=O)Nc1ccc(Cl)c(C(F)(F)F)c1)C(=O)c1cccnc1Sc1ccccc1 | 1.6 | 2.2 | 7.7 | -0.5 | 11.9* | -1.6 | 27.1* | 9.7*
CC1(Cc2ccc(F)cc2)C(=O)Nc2ccc(S(=O)(=O)NC3CCCCC3)cc21 (stereo not drawn) | · | -24.5 | 5.0 | 0.0 | 9.1* | · | -1.7 | 4.4
Cc1cc(OCc2cc(C(=O)NC3CCC3)no2)cc(C)c1Cl | -38.4 | 9.6 | · | · | · | -2.3 | · | ·
Cc1cc(S(N)(=O)=O)c(N)c(S(N)(=O)=O)c1 | -2.5 | -17.6 | -151.2 | -1.7 | -58.2 | -0.8 | · | ·
